ChEMBL document CHEMBL1140411, “Deoxyuridine triphosphate nucleotidohydrolase as a potential antiparasitic drug target” (J Med Chem, 2005)
pIC50, pKi: −log10 of the molar value.

Legend:
[1] = target: T1, dUTP pyrophosphatase (Plasmodium falciparum 3D7, UniProt Q8II92); test: Inhibitory constant against Plasmodium falciparum deoxyuridine 5'-triphosphate nucleotidohydrolase expressed in Escherichia coli BL21 (DE3) cells
T1 sequence (Q8II92 whole entry): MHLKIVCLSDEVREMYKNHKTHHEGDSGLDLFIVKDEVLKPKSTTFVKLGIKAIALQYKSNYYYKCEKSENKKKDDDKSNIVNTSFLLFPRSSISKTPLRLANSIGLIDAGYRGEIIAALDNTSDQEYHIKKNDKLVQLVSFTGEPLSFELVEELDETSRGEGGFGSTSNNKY
How it was run: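 Recombinant PfdUTPase expressed in E. coli BL21(DE3) and purified by phosphocellulose and gel filtration to ~96% purity. Continuous stopped-flow assay following proton release with cresol red/bicine (50:2000 µM, 573 nm). Mix: 30 nM enzyme, 50 µM dUTP, 5 mM MgCl2, 2.5 mM DTT, 1.25 mg/mL BSA, 100 mM KCl. KMapp from integrated Michaelis-Menten fits, plotted against [I] to give Ki.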

[2] = test system: L6; test: In vitro cytotoxicity aganist rat skeletal myoblasts (L-6 cells) after 72 hours; type: functional, cell-based; conditions: L6, 72 h
How it was run: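 L-6 rat skeletal myoblasts seeded at 4 × 10^4 cells/mL in RPMI 1640 with 10% FBS and 2 mM L-glutamine. After 24 h, medium replaced with a serial drug dilution, then 72 h at 37 °C, 5% CO2. Alamar Blue added for a further 2-4 h. Fluorescence read at ex 536/em 588 nm. Run twice independently, in duplicate.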

[3] = target: T2, Deoxyuridine 5'-triphosphate nucleotidohydrolase, mitochondrial (Homo sapiens, UniProt P33316); test: Inhibitory constant against human deoxyuridine 5'-triphosphate nucleotidohydrolase expressed in Escherichia coli BL21 (DE3) cells
T2 sequence (P33316 whole entry): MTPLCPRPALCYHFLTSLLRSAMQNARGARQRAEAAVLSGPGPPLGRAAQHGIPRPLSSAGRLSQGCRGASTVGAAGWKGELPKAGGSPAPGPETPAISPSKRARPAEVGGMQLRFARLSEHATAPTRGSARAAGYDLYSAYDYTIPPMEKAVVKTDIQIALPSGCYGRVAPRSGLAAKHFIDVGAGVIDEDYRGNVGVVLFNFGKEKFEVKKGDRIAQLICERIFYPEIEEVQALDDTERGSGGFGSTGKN
How it was run: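 Human dUTPase expressed in E. coli BL21(DE3) and purified like the Plasmodium enzyme (phosphocellulose, then gel filtration). dUTP hydrolysis followed continuously by stopped-flow as pH-indicator absorbance (cresol red/bicine, 50:2000 µM, 573 nm). Apparent KM from integrated Michaelis-Menten fits at each inhibitor concentration; Ki from linear KMapp versus [I].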

[4] = test system: Leishmania donovani; test: In vitro growth inhibitory activity against Leishmania donovani amastigotes at 37 degrees C under a 5% CO2 atmosphere for 96 hours; type: functional, organism-based
How it was run: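 Mouse peritoneal macrophages in RPMI 1640 with 10% heat-inactivated FBS, infected after 24 h with L. donovani amastigotes at 3:1 (amastigote:macrophage). Free amastigotes washed out at 4 h. Next day, drug-containing medium added for 96 h at 37 °C, 5% CO2. Slides methanol-fixed and Giemsa-stained. Percentage of infected macrophages scored microscopically versus control; IC50 by linear regression. Twice independently, in duplicate.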

[5] = target: T3, dUTP pyrophosphatase (Plasmodium falciparum 3D7) (UniProt Q8II92); test: Selectivity index for Plasmodium falciparum deoxyuridine 5'-triphosphate nucleotidohydrolase defined as (Ki Human)/(Ki Plasmodium falciparum)
T3 sequence (whole entry): T1 sequence (Q8II92 whole entry)
How it was run: (§1)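 Ratio of human dUTPase Ki to P. falciparum dUTPase Ki. Both Ki values came from stopped-flow pH-indicator assays following dUTP hydrolysis, with Ki derived from the dependence of apparent KM on inhibitor concentration.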

[6] = test system: Trypanosoma brucei rhodesiense; test: Inhibitory constant against Trypanosoma brucei rhodesiense upon incubation with the compound at 37 degrees C under a 5% CO2 atmosphere for 72 hours; type: functional, organism-based
[7] = target: T4, dUTP pyrophosphatase (Leishmania major, UniProt O15826); test: Inhibitory constant against Leishmania major deoxyuridine 5'-triphosphate nucleotidohydrolase
T4 sequence (O15826 whole entry): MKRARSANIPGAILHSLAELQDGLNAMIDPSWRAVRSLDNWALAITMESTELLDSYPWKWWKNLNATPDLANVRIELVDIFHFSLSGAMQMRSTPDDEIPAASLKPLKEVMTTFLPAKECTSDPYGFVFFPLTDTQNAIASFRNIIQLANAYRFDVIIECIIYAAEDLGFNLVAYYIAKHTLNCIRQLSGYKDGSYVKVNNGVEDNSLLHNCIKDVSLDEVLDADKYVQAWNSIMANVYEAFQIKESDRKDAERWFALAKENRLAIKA

[8] = test system: Plasmodium falciparum; test: In vitro inhibitory activity against Plasmodium falciparum as [3H]hypoxanthine (50 uL) incorporation at 37C; type: functional, organism-based
[9] = test system: Trypanosoma cruzi; test: In vitro growth inhibitory activity against Trypanosoma cruzi in rat L-6 cells upon incubation at 37 degrees C in 5% CO2 atmosphere for 4 days; type: functional, organism-based; conditions: L6, 96 h
How it was run: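 L-6 cells seeded at 2000 cells/well in RPMI 1640 with 10% FBS and 2 mM L-glutamine. After 24 h, 5000 T. cruzi Tulahuen C2C4 LacZ trypomastigotes added with serial drug dilutions, then 4 days at 37 °C, 5% CO2. CPRG/Nonidet substrate added and colour read at 540 nm after 2-4 h. IC50 from sigmoidal curve. Twice independently, in duplicate.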

[10] = target: T3, dUTP pyrophosphatase (Plasmodium falciparum 3D7); test: Selectivity index for Plasmodium falciparum deoxyuridine 5'-triphosphate nucleotidohydrolase defined as (Ki Human)/(Ki Plasmodium falciparum); na= not relevant; how it was run: as §1

SMILES | pKi [1] | pIC50 [2] | pKi [3] | pIC50 [4] | SI [5] | pIC50 [6] | pKi [7] | pIC50 [8] | pIC50 [9] | SI [10]
CCOP(=O)(OCC)OC[C@H]1O[C@@H](n2ccc(=O)[nH]c2=O)C[C@@H]1O[Si](C)(C)C(C)(C)C | 3.47 | 3.97 | < 3.00 | 4.20 | > 3 | 4.46 | < 3.00 | < 5.00 | 4.39 | 
O=c1ccn(C2CC(F)C(CNC(c3ccccc3)(c3ccccc3)c3ccccc3)O2)c(=O)[nH]1 (centres undefined) | 4.92 | 4.52 | < 3.00 | < 4.20 | > 83 | 5.44 | < 3.00 | 5.28 | 4.33 | 
Cc1ccc(S(=O)(=O)OC[C@H]2O[C@@H](n3ccc(=O)[nH]c3=O)C[C@@H]2O)cc1 | 3.85 | < 3.63 | < 3.00 | < 4.10 | > 7 | 4.36 | < 3.00 | < 4.89 | < 3.63 | 
O=c1ccn(C2CC(F)C(CO[Si](c3ccccc3)(c3ccccc3)c3ccccc3)O2)c(=O)[nH]1 (centres undefined) | 3.01 | 4.07 | < 3.00 |  |  | 5.35 | < 3.00 | 6.00 | 4.08 | Not Relevant
CCCCC(=O)NCC1OC(n2ccc(=O)[nH]c2=O)CC1O (centres undefined) | 3.72 | < 3.54 | < 3.00 | < 4.01 | > 5 | 3.83 | < 3.00 | < 4.80 | < 3.54 | 
CS(=O)(=O)NCC1OC(n2ccc(=O)[nH]c2=O)CC1O (centres undefined) | 3.75 | < 3.53 | < 3.00 | < 4.01 | > 5 | 3.83 | < 3.00 | < 4.80 | < 3.53 | 
NS(=O)(=O)OC[C@H]1O[C@@H](n2ccc(=O)[nH]c2=O)C[C@@H]1O | < 3.00 |  | < 3.00 | < 4.01 |  | 3.84 | 3.15 | < 3.79 | < 3.53 | Not Relevant
O=C(NCC1OC(n2ccc(=O)[nH]c2=O)CC1O)c1ccccc1 (centres undefined) | 3.75 | < 3.57 | 3.33 | < 4.04 | 2.6 | 3.92 | < 3.00 | < 4.82 | < 3.57 | 
O=c1ccn([C@H]2C[C@H](O)[C@@H](COP(=O)(Oc3ccccc3)Oc3ccccc3)O2)c(=O)[nH]1 | 3.62 | < 3.71 | 3.87 | < 4.19 | 0.6 | 4.28 | < 3.00 | < 4.96 | < 3.71 | 
CCCCC(=O)OC[C@H]1O[C@@H](n2ccc(=O)[nH]c2=O)C[C@@H]1O | 3.64 | < 3.54 | < 3.00 | 4.02 | > 4 | 3.83 | < 3.00 | < 4.80 | < 3.55 | 
CC(C)(C)[Si](C)(C)OC1CC(n2ccc(=O)[nH]c2=O)OC1CNP(=O)(Oc1ccccc1)Oc1ccccc1 (centres undefined) | 4.17 | 4.74 | 3.63 | > 5.22 | 3.5 | 4.55 | < 3.00 | 5.40 | 5.22 | 
CCOP(=O)(CC(=O)OC[C@H]1O[C@@H](n2ccc(=O)[nH]c2=O)C[C@@H]1O[Si](C)(C)C(C)(C)C)OCC | 3.66 |  |  | < 4.24 |  | 4.40 | < 3.00 | 4.74 | 4.12 | Not Relevant
CC(=O)OC[C@H]1O[C@@H](n2ccc(=O)[nH]c2=O)C[C@@H]1O | 3.53 | 4.19 | < 3.00 | < 3.95 | > 3 | 4.89 | < 3.00 | < 4.72 | 3.56 | 
CCOP(=O)(CC(=O)OC[C@H]1O[C@@H](n2ccc(=O)[nH]c2=O)C[C@@H]1O)OCC | 3.91 | 3.77 | < 3.00 | < 4.13 | > 8 | 3.91 | < 3.00 | 4.01 | < 3.65 | 
CCOP(=O)(OCC)OC[C@H]1O[C@@H](n2ccc(=O)[nH]c2=O)C[C@@H]1O | 3.50 | 3.70 | < 3.00 | < 4.09 | > 3 | 4.43 | < 3.00 | < 4.85 | < 3.61 | 
CC(C)(C)[Si](C)(C)O[C@H]1C[C@H](n2ccc(=O)[nH]c2=O)O[C@@H]1COP(=O)(Oc1ccccc1)Oc1ccccc1 | 3.22 | < 3.80 | < 3.00 | < 4.77 | > 1.7 | 4.92 | 3.94 | 5.22 | 5.00 | 
O=c1ccn(C2C=CC(CO[Si](c3ccccc3)(c3ccccc3)c3ccccc3)O2)c(=O)[nH]1 (centres undefined) | 5.89 | 4.07 | < 3.00 | 4.89 | > 769 | 5.80 | 3.46 | 6.00 | 4.38 | 
NS(=O)(=O)NC(=O)OCC1C=CC(n2ccc(=O)[nH]c2=O)O1 (centres undefined) | 4.09 | 3.58 | 3.10 | < 4.05 | 9.7 | 4.40 | < 3.00 | < 3.82 | < 3.57 | 
NCC1OC(n2ccc(=O)[nH]c2=O)CC1O (centres undefined) | < 3.00 |  | < 3.00 |  |  |  | < 3.00 |  |  | Not Relevant
CC(C)(C)[Si](C)(C)O[C@H]1C[C@H](n2ccc(=O)[nH]c2=O)O[C@@H]1COC(c1ccccc1)(c1ccccc1)c1ccccc1 | 3.29 | < 3.81 | < 3.00 | 4.77 | > 1.9 | 4.60 | 3.34 | 6.00 | 3.61 | 
O=c1ccn(C2CC(O)C(CNP(=O)(Oc3ccccc3)Oc3ccccc3)O2)c(=O)[nH]1 (centres undefined) | 4.59 | < 3.71 | < 3.00 | < 4.19 | > 38 | < 3.71 | < 3.00 | < 4.96 | < 4.19 | 
CC(=O)NCC1OC(n2ccc(=O)[nH]c2=O)CC1O (centres undefined) | < 3.00 | < 3.47 | < 3.00 | < 3.95 |  | 3.71 | < 3.00 | < 4.72 | < 3.47 | Not Relevant
